Data published in ChEMBL document CHEMBL2046302, “Fused tricyclic indoles as S1P₁ agonists with robust efficacy in animal models of autoimmune disease” (Bioorg Med Chem Lett, 2012).
pEC50, pIC50: −log10 of the molar value. Activity calls are given as the source filed them. No cut-off for these calls is given here.

Assays:
[1] = target: T1, Sphingosine 1-phosphate receptor 4 (Homo sapiens, UniProt O95977); assay: Agonist activity against human S1P4 by beta arrestin recruitment assay; assay type: functional
T1 sequence (O95977 whole entry): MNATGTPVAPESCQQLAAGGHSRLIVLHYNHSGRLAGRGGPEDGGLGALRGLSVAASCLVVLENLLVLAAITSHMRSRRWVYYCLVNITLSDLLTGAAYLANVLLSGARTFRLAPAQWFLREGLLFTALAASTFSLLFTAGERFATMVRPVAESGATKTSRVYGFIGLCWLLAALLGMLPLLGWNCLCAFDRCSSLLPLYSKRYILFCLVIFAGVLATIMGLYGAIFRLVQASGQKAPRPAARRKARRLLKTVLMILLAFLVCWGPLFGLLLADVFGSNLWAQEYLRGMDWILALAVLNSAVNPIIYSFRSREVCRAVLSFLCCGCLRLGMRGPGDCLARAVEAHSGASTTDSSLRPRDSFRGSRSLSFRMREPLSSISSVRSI
In short: (§1)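 Agonist EC50 at human S1P1 through S1P5 was measured by β-arrestin recruitment. Values are the mean of three or more replicates.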

[2] = target: T2, Sphingosine 1-phosphate receptor 1 (Homo sapiens, UniProt P21453); assay: Agonist activity against human S1P1 by beta arrestin recruitment assay; assay type: functional; in short: as §1
[3] = system: Rattus norvegicus; assay: Toxicity in telemeterized Charles-River Sprague-Dawley rat assessed as reduction in heart rate at 30 mg/kg, po measured over 20 hrs; assay type: organism-based; design: dose 30 mg/kg, route oral; settings: in vivo
In short: (§2)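 Telemeterized Charles River Sprague–Dawley rats received 3 or 30 mg/kg orally as a suspension in 0.5% methyl cellulose, with vehicle-treated and positive-control groups. Heart rate was recorded hourly over 20 h.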

[4] = Half life in rat liver microsome; assay type: ADME; settings: liver microsomes
[5] = target: T3, Voltage-gated inwardly rectifying potassium channel KCNH2 (Homo sapiens, UniProt Q12809); assay: Inhibition of human ERG by astemizole assay
[6] = target: Cytochrome P450 2C9 (Homo sapiens, UniProt P11712); assay: Inhibition of CYP2C9; assay type: ADME
[7] = target: T3, Voltage-gated inwardly rectifying potassium channel KCNH2; assay: Inhibition of human ERG by patch clamp assay
[8] = target: Sphingosine 1-phosphate receptor 1 (Mus musculus, UniProt O08530); assay: Agonist activity against mouse S1P1 assessed as accumulation of cAMP by HTRF assay; assay type: functional
In short: (§3)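 Agonist EC50 was read from a cAMP HTRF assay run on human, rat and mouse S1P1. Response was scaled against S1P, and values are the mean of three or more replicates.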

[9] = target: Sphingosine 1-phosphate receptor 2 (Homo sapiens, UniProt O95136); assay: Agonist activity against human S1P2 by beta arrestin recruitment assay; assay type: functional; in short: as §1
[10] = system: Salmonella typhimurium; assay: Mutagenic activity against Salmonella typhimurium assessed as base pair mutation by ames test; assay type: toxicity, organism-based; settings: salmonella enterica subsp. enterica serovar typhimurium
In short: (§4)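 Ames bacterial reverse mutation test on five strains, scored for frame-shift and base-pair substitution mutations.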

[11] = Cmax in Sprague-Dawley rat in Sprague-Dawley rat at 2 mg/kg, iv and 3 mg/kg, po; assay type: ADME, organism-based; settings: in vivo
In short: (§5)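 Male Sprague–Dawley rats received 2.0 mg/kg IV in 100% PEG400 and 3.0 mg/kg PO in 0.5% methyl cellulose. Clearance, Vss, terminal half-life, Cmax, AUClast and oral bioavailability were derived from plasma levels.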

[12] = target: Cytochrome P450 2D6 (Homo sapiens, UniProt P10635); assay: Inhibition of CYP2D6; assay type: ADME
[13] = target: Cytochrome P450 3A4 (Homo sapiens, UniProt P08684); assay: Inhibition of CYP3A4; assay type: ADME
[14] = target: Cytochrome P450 2C19 (Homo sapiens, UniProt P33261); assay: Inhibition of CYP2C19; assay type: ADME
[15] = Terminal half life in Sprague-Dawley rat at 2 mg/kg, iv and 3 mg/kg, po; assay type: ADME, organism-based; settings: in vivo, read-out: beta t1/2 (converted); in short: as §5
[16] = Clearance in Sprague-Dawley rat at 2 mg/kg, iv and 3 mg/kg, po; assay type: ADME, organism-based; settings: in vivo; in short: as §5
[17] = target: T4, Cytochrome P450 1A2 (Homo sapiens, UniProt P05177); assay: Inhibition of CYP1A2; assay type: ADME
T4 sequence (P05177 whole entry): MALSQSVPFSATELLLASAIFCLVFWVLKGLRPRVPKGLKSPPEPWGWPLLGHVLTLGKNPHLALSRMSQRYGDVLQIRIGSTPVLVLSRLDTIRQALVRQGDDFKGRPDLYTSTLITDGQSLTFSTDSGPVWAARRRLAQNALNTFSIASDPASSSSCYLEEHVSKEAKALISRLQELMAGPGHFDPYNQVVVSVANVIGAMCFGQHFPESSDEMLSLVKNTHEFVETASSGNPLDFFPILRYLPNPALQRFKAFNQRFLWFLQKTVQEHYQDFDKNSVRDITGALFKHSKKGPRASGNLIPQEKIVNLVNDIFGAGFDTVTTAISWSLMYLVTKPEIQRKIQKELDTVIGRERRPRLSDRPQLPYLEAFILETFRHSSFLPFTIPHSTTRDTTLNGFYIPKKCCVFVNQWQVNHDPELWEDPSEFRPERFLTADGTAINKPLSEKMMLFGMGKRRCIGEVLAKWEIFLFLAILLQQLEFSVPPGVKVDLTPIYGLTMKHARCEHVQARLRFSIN

[18] = target: Sphingosine 1-phosphate receptor 3 (Homo sapiens, UniProt Q99500); assay: Agonist activity against human S1P3 by beta arrestin recruitment assay; assay type: functional; in short: as §1
[19] = target: T2, Sphingosine 1-phosphate receptor 1; assay: Agonist activity against human S1P1 assessed as accumulation of cAMP by HTRF assay; assay type: functional; in short: as §3
[20] = Half life in human liver microsome; assay type: ADME; settings: liver microsomes
[21] = AUClast in Sprague-Dawley rat in Sprague-Dawley rat at 2 mg/kg, iv and 3 mg/kg, po; assay type: ADME, organism-based; settings: plasma; in short: as §5
[22] = system: Rattus norvegicus; assay: Toxicity in telemeterized Charles-River Sprague-Dawley rat assessed as reduction in heart rate at 3 mg/kg, po measured over 20 hrs; assay type: organism-based; design: dose 3 mg/kg, route oral; settings: in vivo; in short: as §2
[23] = target: Sphingosine 1-phosphate receptor 5 (Homo sapiens, UniProt Q9H228); assay: Agonist activity against human S1P5 by beta arrestin recruitment assay; assay type: functional; in short: as §1
[24] = system: Salmonella typhimurium; assay: Mutagenic activity against Salmonella typhimurium assessed as frame shift mutation by ames test; assay type: toxicity, organism-based; settings: salmonella enterica subsp. enterica serovar typhimurium; in short: as §4
[25] = target: Sphingosine 1-phosphate receptor 1 (Rattus norvegicus, UniProt P48303); assay: Agonist activity against rat S1P1 assessed as accumulation of cAMP by HTRF assay; assay type: functional; in short: as §3
[26] = Oral bioavailability in Sprague-Dawley rat at 3 mg/kg; assay type: ADME, organism-based; settings: in vivo; in short: as §5
[27] = Volume of distribution at steady state in Sprague-Dawley rat at 2 mg/kg, iv and 3 mg/kg, po; assay type: ADME, organism-based; settings: in vivo, read-out: Vdss; in short: as §5
[28] = system: Mus musculus; assay: Immunosuppressant activity in BALB/c mouse assessed as reduction in circulating lymphocyte at 6 mg/kg, po measured after 5 hrs; assay type: functional, organism-based; design: dose 6 mg/kg
In short: (§6)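 BALB/c mice were dosed orally as a suspension in 0.5% methyl cellulose, at 6 mg/kg or 1.0 mg/kg. Circulating lymphocytes were followed over time, with readings at 5 h and 24 h.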

[29] = system: Mus musculus; assay: Reduction T-cell mediated beta-cell destruction in cyclophosphamide-induced non-obese type 1 diabetes mouse model assessed as normalization of blood glucose at 3 to 10 mg/kg, po qd for 25 days; assay type: functional, organism-based
In short: (§7)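 NOD mice were given cyclophosphamide i.p. on days 0 and 14 to accelerate diabetes onset. Oral dosing once daily in 0.5% methyl cellulose ran from day 0 to day 25. Animals with non-fasting blood glucose >250 mg/dL were scored diabetic.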

[30] = system: Mus musculus; assay: Immunosuppressant activity in BALB/c mouse assessed as reduction in circulating lymphocyte at 6 mg/kg, po measured up to 24 hrs; assay type: functional, organism-based; design: dose 6 mg/kg; in short: as §6
[31] = system: Mus musculus; assay: Immunosuppressant activity in BALB/c mouse assessed as reduction in circulating lymphocyte at 1 mg/kg, po measured at 5 hrs; assay type: functional, organism-based; design: dose 1 mg/kg; in short: as §6
[32] = system: Mus musculus; assay: Immunosuppressant activity in BALB/c mouse assessed as reduction in circulating lymphocyte at 1 mg/kg, po measured at 24 hrs; assay type: functional, organism-based; design: dose 1 mg/kg; in short: as §6
[33] = system: Mus musculus; assay: Immunosuppressant activity in autoimmune encephalomyelitis C57B1/6 mouse model assessed as reduction in disease score at 10 mg/kg, po qd administered on day 3 post challenge; assay type: functional, organism-based; design: dose 10 mg/kg
In short: (§8)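 Oral dosing once daily in 0.5% methylcellulose began on day 3. Signs of disease were monitored daily and graded on a 1–5 scale, from limp tail or hind-limb weakness (1) to death (5).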

[34] = system: Rattus norvegicus; assay: Immunosuppressant activity in collagen-induced Lewis rat arthritis model assessed as reduction in joint inflammation at 1 to 10 mg/kg, po qd; assay type: functional, organism-based
[35] = system: Mus musculus; assay: Reduction T-cell mediated beta-cell destruction in cyclophosphamide-induced non-obese type 1 diabetes mouse model assessed as normalization of blood glucose at 1 mg/kg, po qd for 25 days; assay type: functional, organism-based; design: dose 1 mg/kg; in short: as §7
[36] = system: Mus musculus; assay: Immunosuppressant activity in autoimmune encephalomyelitis C57B1/6 mouse model assessed as reduction in disease score at 1 mg/kg, po qd administered on day 3 post challenge; assay type: functional, organism-based; design: dose 1 mg/kg; in short: as §8
[37] = system: Rattus norvegicus; assay: Immunosuppressant activity in collagen-induced Lewis rat arthritis model assessed as reduction in joint inflammation at 1 mg/kg, po qd; assay type: functional, organism-based; design: dose 1 mg/kg

Sphingosine 1-phosphate receptor 5, sequence (Q9H228 whole entry): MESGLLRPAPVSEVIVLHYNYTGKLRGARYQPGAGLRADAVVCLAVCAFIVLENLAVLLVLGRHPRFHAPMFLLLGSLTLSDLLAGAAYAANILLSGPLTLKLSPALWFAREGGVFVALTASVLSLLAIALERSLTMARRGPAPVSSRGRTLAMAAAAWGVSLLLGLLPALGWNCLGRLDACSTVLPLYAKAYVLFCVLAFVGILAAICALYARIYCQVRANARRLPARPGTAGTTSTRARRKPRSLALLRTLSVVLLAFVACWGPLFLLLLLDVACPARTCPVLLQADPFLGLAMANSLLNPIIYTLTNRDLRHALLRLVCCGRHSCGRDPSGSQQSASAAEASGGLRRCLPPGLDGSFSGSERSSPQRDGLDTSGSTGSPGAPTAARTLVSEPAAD
T2 sequence (P21453 whole entry): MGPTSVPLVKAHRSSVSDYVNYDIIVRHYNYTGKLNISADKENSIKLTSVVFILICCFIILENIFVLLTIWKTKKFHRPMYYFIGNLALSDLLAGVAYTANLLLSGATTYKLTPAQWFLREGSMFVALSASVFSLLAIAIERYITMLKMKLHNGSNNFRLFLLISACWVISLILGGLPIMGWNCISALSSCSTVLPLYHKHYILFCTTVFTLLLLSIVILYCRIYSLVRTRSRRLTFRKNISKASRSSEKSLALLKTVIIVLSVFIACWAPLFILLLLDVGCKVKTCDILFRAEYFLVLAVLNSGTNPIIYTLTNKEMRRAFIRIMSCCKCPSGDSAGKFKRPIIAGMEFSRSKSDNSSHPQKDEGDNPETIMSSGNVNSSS
Sphingosine 1-phosphate receptor 1 (Mus musculus, UniProt O08530), sequence (O08530 whole entry): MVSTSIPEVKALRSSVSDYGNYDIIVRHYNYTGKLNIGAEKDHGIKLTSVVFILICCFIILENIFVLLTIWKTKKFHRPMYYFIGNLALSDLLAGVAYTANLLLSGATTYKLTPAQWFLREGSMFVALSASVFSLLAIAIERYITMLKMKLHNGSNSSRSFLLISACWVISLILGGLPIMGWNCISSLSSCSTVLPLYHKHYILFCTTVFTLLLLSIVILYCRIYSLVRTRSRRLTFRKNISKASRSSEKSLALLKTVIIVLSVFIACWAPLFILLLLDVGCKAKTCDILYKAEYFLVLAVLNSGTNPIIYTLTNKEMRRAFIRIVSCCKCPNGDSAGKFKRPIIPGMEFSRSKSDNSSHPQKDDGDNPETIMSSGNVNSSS
Sphingosine 1-phosphate receptor 2, sequence (O95136 whole entry): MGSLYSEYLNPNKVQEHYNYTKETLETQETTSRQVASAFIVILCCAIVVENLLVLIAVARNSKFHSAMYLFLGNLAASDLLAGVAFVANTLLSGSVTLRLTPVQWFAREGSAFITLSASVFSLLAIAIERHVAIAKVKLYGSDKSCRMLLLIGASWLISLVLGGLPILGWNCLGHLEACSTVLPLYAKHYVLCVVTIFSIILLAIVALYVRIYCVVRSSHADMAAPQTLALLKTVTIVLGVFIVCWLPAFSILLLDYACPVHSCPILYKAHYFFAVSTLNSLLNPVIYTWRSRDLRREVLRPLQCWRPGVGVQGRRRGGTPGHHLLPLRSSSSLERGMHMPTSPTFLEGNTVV
Sphingosine 1-phosphate receptor 1 (Rattus norvegicus, UniProt P48303), sequence (P48303 whole entry): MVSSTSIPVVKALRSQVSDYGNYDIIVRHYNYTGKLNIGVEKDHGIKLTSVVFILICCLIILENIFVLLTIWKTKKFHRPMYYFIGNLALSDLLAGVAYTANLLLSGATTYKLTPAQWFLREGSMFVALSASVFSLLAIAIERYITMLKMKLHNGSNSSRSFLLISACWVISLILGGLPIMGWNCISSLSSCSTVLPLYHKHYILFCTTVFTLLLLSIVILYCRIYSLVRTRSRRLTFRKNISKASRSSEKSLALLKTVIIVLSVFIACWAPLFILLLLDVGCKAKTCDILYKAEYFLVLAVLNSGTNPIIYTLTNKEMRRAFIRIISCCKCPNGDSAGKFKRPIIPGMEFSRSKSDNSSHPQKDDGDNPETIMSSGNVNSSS
Sphingosine 1-phosphate receptor 3, sequence (Q99500 whole entry): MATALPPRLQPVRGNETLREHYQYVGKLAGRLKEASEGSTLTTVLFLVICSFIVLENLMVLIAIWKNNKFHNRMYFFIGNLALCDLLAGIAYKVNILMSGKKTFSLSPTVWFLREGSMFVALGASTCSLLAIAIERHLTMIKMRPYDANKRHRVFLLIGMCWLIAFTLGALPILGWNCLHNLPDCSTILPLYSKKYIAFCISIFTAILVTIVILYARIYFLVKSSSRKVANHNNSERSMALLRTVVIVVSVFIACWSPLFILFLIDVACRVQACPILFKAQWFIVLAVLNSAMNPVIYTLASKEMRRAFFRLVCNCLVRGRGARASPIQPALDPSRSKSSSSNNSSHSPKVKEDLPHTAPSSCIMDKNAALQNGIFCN
T3 sequence (Q12809 whole entry): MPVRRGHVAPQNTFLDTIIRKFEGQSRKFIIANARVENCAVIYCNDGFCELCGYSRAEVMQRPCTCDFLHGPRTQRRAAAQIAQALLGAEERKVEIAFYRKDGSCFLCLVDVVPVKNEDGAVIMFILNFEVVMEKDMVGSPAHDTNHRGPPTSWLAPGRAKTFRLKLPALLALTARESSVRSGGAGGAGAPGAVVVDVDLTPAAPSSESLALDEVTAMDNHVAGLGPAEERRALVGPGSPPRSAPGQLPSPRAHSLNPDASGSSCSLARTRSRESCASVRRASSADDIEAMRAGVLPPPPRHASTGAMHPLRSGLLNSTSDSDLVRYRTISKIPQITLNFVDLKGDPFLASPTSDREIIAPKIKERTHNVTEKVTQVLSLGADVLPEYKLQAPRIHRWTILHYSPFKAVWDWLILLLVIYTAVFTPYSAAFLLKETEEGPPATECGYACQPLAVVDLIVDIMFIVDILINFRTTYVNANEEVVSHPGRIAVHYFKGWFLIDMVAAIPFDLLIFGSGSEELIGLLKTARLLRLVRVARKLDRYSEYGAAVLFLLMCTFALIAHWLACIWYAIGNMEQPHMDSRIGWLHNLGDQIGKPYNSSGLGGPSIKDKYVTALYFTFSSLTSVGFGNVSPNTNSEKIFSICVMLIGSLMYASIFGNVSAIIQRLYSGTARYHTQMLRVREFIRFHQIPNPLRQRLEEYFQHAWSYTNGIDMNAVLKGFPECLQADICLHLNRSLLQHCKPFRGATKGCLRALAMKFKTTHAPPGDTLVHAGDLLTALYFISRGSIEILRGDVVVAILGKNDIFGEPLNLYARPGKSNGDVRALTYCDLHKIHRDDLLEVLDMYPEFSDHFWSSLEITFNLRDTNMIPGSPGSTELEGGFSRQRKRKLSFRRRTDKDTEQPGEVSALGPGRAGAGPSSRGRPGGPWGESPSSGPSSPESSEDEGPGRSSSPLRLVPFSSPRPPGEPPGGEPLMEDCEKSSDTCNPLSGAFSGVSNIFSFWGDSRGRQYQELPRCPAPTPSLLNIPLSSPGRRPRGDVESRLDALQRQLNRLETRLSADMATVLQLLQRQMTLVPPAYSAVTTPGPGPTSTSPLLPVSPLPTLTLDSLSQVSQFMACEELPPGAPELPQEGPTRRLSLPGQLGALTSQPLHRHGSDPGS
Cytochrome P450 3A4, sequence (P08684 whole entry): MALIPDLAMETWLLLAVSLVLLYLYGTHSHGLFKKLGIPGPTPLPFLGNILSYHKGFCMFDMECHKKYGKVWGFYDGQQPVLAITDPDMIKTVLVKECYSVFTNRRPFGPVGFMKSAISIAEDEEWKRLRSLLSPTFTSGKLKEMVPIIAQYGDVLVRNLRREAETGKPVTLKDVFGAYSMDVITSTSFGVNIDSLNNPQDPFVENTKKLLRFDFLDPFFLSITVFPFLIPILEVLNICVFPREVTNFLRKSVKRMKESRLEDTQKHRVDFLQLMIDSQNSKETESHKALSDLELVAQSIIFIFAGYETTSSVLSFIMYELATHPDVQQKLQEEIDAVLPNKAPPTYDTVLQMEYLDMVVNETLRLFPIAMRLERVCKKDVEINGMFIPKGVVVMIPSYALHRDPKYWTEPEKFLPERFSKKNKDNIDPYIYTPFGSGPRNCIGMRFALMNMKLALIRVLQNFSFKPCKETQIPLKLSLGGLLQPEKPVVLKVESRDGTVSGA
Cytochrome P450 2C19, sequence (P33261 whole entry): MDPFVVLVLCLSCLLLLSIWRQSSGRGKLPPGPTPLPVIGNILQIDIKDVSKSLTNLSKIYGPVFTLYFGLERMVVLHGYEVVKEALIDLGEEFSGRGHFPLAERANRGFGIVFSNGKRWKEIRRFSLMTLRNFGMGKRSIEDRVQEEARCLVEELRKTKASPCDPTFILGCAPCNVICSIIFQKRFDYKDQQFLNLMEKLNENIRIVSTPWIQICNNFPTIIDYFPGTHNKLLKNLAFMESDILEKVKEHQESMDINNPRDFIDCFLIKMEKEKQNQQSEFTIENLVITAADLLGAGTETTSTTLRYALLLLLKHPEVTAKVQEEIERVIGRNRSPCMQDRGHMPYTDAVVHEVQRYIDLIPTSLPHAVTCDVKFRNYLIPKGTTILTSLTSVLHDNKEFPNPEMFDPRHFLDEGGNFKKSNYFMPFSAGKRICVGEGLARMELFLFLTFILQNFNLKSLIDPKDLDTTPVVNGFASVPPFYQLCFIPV
Cytochrome P450 2C9, sequence (P11712 whole entry): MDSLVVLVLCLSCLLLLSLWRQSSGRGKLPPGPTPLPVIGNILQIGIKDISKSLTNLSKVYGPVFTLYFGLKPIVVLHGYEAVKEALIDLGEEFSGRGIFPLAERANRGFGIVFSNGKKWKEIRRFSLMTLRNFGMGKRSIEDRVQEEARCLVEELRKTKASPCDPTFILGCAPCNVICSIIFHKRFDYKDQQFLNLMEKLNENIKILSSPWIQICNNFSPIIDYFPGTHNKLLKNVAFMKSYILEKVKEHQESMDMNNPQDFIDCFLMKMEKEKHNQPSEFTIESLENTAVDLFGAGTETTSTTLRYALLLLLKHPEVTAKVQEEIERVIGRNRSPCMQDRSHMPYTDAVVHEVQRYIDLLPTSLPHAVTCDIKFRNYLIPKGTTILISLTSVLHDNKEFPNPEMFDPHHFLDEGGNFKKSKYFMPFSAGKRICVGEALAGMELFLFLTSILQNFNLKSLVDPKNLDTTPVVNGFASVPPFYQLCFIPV

SMILES: N#Cc1cc(OC(F)(F)F)cc(-c2nc(-c3ccc4c(c3)cc3n4CCC3CC(=O)O)no2)c1 (single isomer, unassigned; enantiomer 2) [listing 1 of 2 here]
- pEC50 [1]: < 4.00
- pEC50 [2]: 8.32
- Activity [3]: Non-toxic
- half-life [4]: > 1 h
- pIC50 [5]: < 4.52
- pIC50 [6]: < 4.52
- pIC50 [7]: < 3.40
- pEC50 [8]: 9.28
- pEC50 [9]: < 4.00
- Activity [10]: Non-toxic
- Cmax [11]: 13300 ng/mL
- pIC50 [12]: < 4.52
- pIC50 [13]: < 4.52
- pIC50 [14]: < 4.52
- half-life [15]: 4.68 h
- clearance [16]: 0.422 mL/min/kg
- pIC50 [17]: < 4.52
- pEC50 [18]: < 4.00
- pEC50 [19]: 10.10
- half-life [20]: > 1 h
- AUC(0-t) [21]: 124 µg·h/mL
- Activity [22]: Non-toxic
- pEC50 [23]: 7.68
- Activity [24]: Non-toxic
- pEC50 [25]: 10.00
- bioavailability [26]: 100%
- Vd [27]: 0.234 L/kg

SMILES: N#Cc1cc(OC(F)(F)F)cc(-c2nc(-c3ccc4c(c3)cc3n4CCC3CC(=O)O)no2)c1 (single isomer, unassigned; enantiomer 2) [listing 2 of 2 here]
- Activity [28]: Active
- Activity [29]: Active
- Activity [30]: Active
- Activity [31]: Active
- Activity [32]: inactive
- Activity [33]: Active
- Activity [34]: Active
- Activity [35]: Active

SMILES: N#Cc1cc(OC(F)(F)F)cc(-c2nc(-c3ccc4[nH]c5c(c4c3)CCC5CC(=O)O)no2)c1 (stereo in doubt; 17a)
- pEC50 [1]: 6.62
- pEC50 [2]: 7.26
- pEC50 [8]: 8.08
- pEC50 [9]: < 4.00
- pEC50 [18]: < 4.00
- pEC50 [19]: 8.76
- pEC50 [23]: 7.96
- pEC50 [25]: 8.85

SMILES: N#Cc1cc(OC(F)(F)F)cc(-c2nc(-c3ccc4c(c3)cc3n4CCC3CC(=O)O)no2)c1 (stereo in doubt; 23a)
- pEC50 [1]: < 4.00
- pEC50 [2]: 6.91
- pEC50 [8]: 8.26
- pEC50 [9]: < 4.00
- pEC50 [18]: < 4.00
- pEC50 [19]: 9.12
- pEC50 [23]: 6.54
- pEC50 [25]: 8.47

SMILES: CCCCCCCCc1ccc(CCC(N)(CO)CO)cc1 [FINGOLIMOD]
- Activity [36]: Active
- Activity [37]: Active
- Activity [22]: Toxic
